Assay type in all cases: functional, cell-based
In experiment [1] the target is T1, Nucleotide-binding oligomerization domain-containing protein 1 (Homo sapiens, UniProt Q9Y239).
T1 sequence (Q9Y239 whole entry): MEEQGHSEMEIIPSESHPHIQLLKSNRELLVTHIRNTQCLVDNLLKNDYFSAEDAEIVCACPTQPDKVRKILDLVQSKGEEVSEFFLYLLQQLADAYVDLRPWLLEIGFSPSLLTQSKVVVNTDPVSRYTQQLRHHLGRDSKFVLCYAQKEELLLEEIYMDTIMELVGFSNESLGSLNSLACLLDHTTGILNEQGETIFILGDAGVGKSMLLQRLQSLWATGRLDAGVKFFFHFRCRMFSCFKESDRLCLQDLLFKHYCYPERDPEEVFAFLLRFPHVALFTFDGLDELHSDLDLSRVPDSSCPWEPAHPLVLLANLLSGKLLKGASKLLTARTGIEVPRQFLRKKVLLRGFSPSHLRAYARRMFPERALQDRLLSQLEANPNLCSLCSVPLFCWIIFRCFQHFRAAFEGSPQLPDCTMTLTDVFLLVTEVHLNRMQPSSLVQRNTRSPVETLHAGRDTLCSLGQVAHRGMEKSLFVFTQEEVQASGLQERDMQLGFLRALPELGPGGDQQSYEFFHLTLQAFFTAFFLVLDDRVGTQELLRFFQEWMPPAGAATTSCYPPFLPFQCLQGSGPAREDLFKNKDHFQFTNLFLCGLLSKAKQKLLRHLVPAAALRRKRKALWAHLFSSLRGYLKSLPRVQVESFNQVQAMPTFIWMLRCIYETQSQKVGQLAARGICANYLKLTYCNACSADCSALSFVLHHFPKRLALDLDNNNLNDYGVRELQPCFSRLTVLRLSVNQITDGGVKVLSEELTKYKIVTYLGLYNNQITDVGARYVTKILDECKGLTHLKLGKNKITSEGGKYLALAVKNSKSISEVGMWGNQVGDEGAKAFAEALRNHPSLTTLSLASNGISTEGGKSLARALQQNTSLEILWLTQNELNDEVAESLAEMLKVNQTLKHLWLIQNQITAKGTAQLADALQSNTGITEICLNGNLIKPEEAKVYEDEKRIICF
As to the kind of experiment: Agonist activity at human NOD-1 expressed in human HEK293 cells assessed as NF-kappaB induction by spectrophotometric analysis. A digest of the protocol: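 HEK-Blue cells (HEK293 stably transfected with human Nod1 and an NF-κB/AP-1-inducible secreted alkaline phosphatase reporter) were kept in selection medium with zeocin and normocin. Cells at ~10^5 cells/mL were grown to confluency and then given graded compound concentrations. Supernatant sAP was read spectrophotometrically at 620 nm with an alkaline phosphatase-specific chromogen.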

A short description of experiment [2]: Upregulation of CD11b expression in human […] by flow cytometry. A digest of the protocol: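 Fresh anticoagulated human whole blood was incubated with graded compound dilutions for 1 h at 37°C, with saline negative controls. Samples were chilled 15 min, then stained with anti-CD11b/Mac-1 on ice for 30 min so only surface CD11b was labelled. Erythrocytes were lysed and leukocytes fixed, then washed. Flow cytometry in single-color PE mode acquired 20,000 gated events.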

Experiment [3] can be described thus: Upregulation of p38 MAPK expression in human […] by flow cytometry. Summed up:
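Fresh heparinized human whole blood was incubated with graded compound concentrations diluted in saline for 15 min at 37°C. Erythrocytes were lysed and leukocytes fixed in one step, then permeabilized in ice-cold methanol for 30 min. Cells were stained 60 min with PE anti-phospho-p38MAPK (pT180/pY182) or a PE IgG1 κ isotype control. Flow cytometry acquired 20,000 gated events.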
For orientation: Flow cytometry measures light scatter and fluorescence of single cells or particles in a stream.

For the compound `CCCCCCCCCCCC(=O)N[C@H](CCC(=O)NC(CCCC(N)C(=O)O)C(=O)O)C(=O)O` (some centres undefined), the EC50 in experiment [1] came out at 0.027 nM. In addition, the Activity entry in experiment [2] and in experiment [3] was “Dose-dependent effect” each time. For the compound `CCCCCCCCCCCC(=O)NCCCC(=O)NC(CCCC(N)C(=O)O)C(=O)O` (centres undefined), the EC50 in experiment [1] amounted to 0.504 nM. The same measure, in the same setting: under `CCCCCCCCCCCC(=O)N[C@H](CCC(=O)NC(CCCC(N)C(=O)OCC)C(=O)OCC)C(=O)O` (some centres undefined) stands 0.145 nM. Consider `CCCCCCCCCCCC(=O)NC(CCCC(NC(=O)CC[C@@H](N)C(=O)O)C(=O)O)C(=O)O` (some centres undefined), for which, in experiment [1], the EC50 is 0.55 nM. The same measure, in the same setting: next, `CCCCCCCCCCCOC(=O)[C@@H](CCC(=O)NC(CCCC(N)C(=O)O)C(=O)O)NC(=O)CCCCCCCCCCC` (some centres undefined): 0.134 nM; `CCCCCCCCCCCC(=O)N[C@H](CCC(=O)NC1CCCCNC1=O)C(=O)O` (some centres undefined): 1.73 nM.

In the case of `CCCCCCCCCCCSC(=O)[C@H](N)CCC(=O)NC(CCCC(N)C(=O)OCC)C(=O)OCC` (some centres undefined), the EC50 in experiment [1] stood at 0.181 nM.

As usually defined, the EC50 is the concentration at which the effect is half-maximal.

Values taken from ChEMBL document CHEMBL1687899, “Structure-activity relationships in nucleotide oligomerization domain 1 (Nod1) agonistic γ-glutamyldiaminopimelic acid derivatives” (J Med Chem, 2011).
